Measured values reported in ChEMBL document CHEMBL3877247, “Identification of an indol-based derivative as potent and selective varicella zoster virus (VZV) inhibitor” (Eur J Med Chem, 2016).

Legend:
Human alphaherpesvirus 3 [1] = test: Antiviral activity against thymidine Kinase expressing Varicella-Zoster virus OKA infected in HEL cells assessed as inhibition of virus plaque formation; assay type: functional, cell-based; settings: Human alphaherpesvirus 3, OKA
In short: (§1)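 Confluent HEL cell monolayers were infected with 20 PFU of VZV and incubated with varying compound concentrations. Plaques were scored once plaque formation was complete in untreated infected controls.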

Human alphaherpesvirus 3 [2] = test: Antiviral activity against thymidine kinase deficient Varicella-Zoster virus 07-1 infected in HEL cells assessed as inhibition of virus plaque formation; assay type: functional, cell-based; settings: Human alphaherpesvirus 3, 07-1, HEL
In short: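 Confluent HEL fibroblast monolayers were infected with 20 PFU of TK⁻ VZV strain 07-1 and incubated with varying compound concentrations. Plaques were recorded once plaque formation reached completion in untreated infected controls.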

[3] = Cytotoxicity against HEL cells assessed as growth inhibition after 3 days by coulter counter method; assay type: toxicity, cell-based; settings: human; for CC50: hel, 72 h; for CC50 at 72 h: HEL cells
In short: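 HEL cells were seeded at 5×10^3 cells/well and allowed to grow for 24 h. Medium with varying compound concentrations was then added, and cells were incubated for 3 days at 37 °C before counting with a Coulter counter.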

Human betaherpesvirus 5 [4] = test: Antiviral activity against Human cytomegalovirus AD169 infected in HEL cells assessed as inhibition of virus plaque formation; assay type: functional, cell-based; settings: Human betaherpesvirus 5, AD169, HEL
Human betaherpesvirus 5 [5] = test: Antiviral activity against Human cytomegalovirus Davis infected in HEL cells assessed as inhibition of virus plaque formation; assay type: functional, cell-based; settings: Human betaherpesvirus 5, Davis
Human alphaherpesvirus 1 [6] = test: Antiviral activity against Herpes simplex virus 1 KOS infected in HEL cells assessed as inhibition of virus plaque formation; assay type: functional, cell-based; settings: Human alphaherpesvirus 1, KOS
Human alphaherpesvirus 1 [7] = test: Antiviral activity against thymidine kinase-deficient acyclovir-resistant Herpes simplex virus 1 KOS infected in HEL cells assessed as inhibition of virus plaque formation; assay type: functional, cell-based; settings: Human alphaherpesvirus 1, KOS
Human alphaherpesvirus 2 = test: Antiviral activity against Herpes simplex virus 2 G infected in HEL cells assessed as inhibition of virus plaque formation; assay type: functional, cell-based; settings: Human alphaherpesvirus 2, strain G
[8] = Cytotoxicity against HEL cells assessed as alteration of cell morphology after 3 days by microscopic method; assay type: toxicity, cell-based; settings: human
In short: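 HEL cultures were exposed to compound at varying concentrations. Cytotoxicity was recorded as the minimum cytotoxic concentration, the lowest concentration giving a microscopically detectable alteration of cell morphology.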

Human alphaherpesvirus 3 [9] = test: Antiviral activity against thymidine kinase deficient Varicella-Zoster virus YS-R infected in HEL cells assessed as inhibition of virus plaque formation; assay type: functional, cell-based; settings: Human alphaherpesvirus 3, YS-R; in short: as §1

| Compound | EC50 (Human alphaherpesvirus 3 [1]) [µM] | EC50 (Human alphaherpesvirus 3 [2]) [µM] | CC50 [3] [µM] | EC50 (Human betaherpesvirus 5 [4]) [µM] | EC50 (Human betaherpesvirus 5 [5]) [µM] | EC50 (Human alphaherpesvirus 1 [6]) [µM] | EC50 (Human alphaherpesvirus 1 [7]) [µM] | EC50 (Human alphaherpesvirus 2) [µM] | MCC at 72 h [8] [µM] | EC50 (Human alphaherpesvirus 3 [9]) [nM] | CC50 at 72 h [3] [µM] |
| --- | --- | --- | --- | --- | --- | --- | --- | --- | --- | --- | --- |
| Cn1cc(CCNCc2ccc(Cl)cc2)c2ccccc21 | > 4 | > 4 | 22 | > 20 | > 20 | > 20 | > 20 | > 20 | 20 |  |  |
| COc1ccc(CNCCc2cn(C)c3ccccc23)cc1 | > 20 | > 20 | 28 | > 20 | > 20 | > 20 | > 20 | > 20 | 100 |  |  |
| Cn1cc(CCNCCc2ccc(-c3ccccc3)cc2)c2ccccc21 |  | > 4 | 20 | > 4 | > 4 | > 100 | > 100 | > 100 | > 4 |  |  |
| CC(=O)N(CCc1cn(C)c2ccccc12)Cc1ccc2ccccc2c1 | > 4 | > 4 |  |  |  |  |  |  | 20 |  |  |
| CC(=O)N(CCc1cn(C)c2ccccc12)Cc1cccc2ccccc12 | > 20 | > 20 |  |  |  |  |  |  | 100 |  |  |
| CC(=O)N(CCc1cn(C)c2ccccc12)c1cccc2ccccc12 | > 20 | > 20 |  |  |  |  |  |  | 100 |  |  |
| CC(=O)N(CCc1cn(C)c2ccccc12)Cc1ccc(-c2ccccc2)cc1 | > 20 | > 20 |  |  |  |  |  |  | 100 |  |  |
| Cn1cc(CCNc2ccc3ccccc3c2)c2ccccc21 | > 100 | > 100 | 41 | 76 | 100 | > 100 | > 100 | > 100 | > 100 |  |  |
| COC(=O)c1ccc(CNCCc2cn(Cc3ccc(-c4ccccc4)cc3)c3ccccc23)cc1 |  | > 4 | 7.3 | > 4 | > 4 | > 100 | > 100 | > 100 | 20 | > 4000 |  |
| CC(=O)N(CCc1cn(C)c2ccccc12)c1ccc2ccccc2c1 | > 4 | > 4 |  |  |  |  |  |  | 20 |  |  |
| CCCn1cc(CNCCc2ccc(-c3ccccc3)cc2)c2ccccc21 | > 0.8 | > 0.8 | 1.7 |  | > 0.16 | > 100 | > 100 | > 100 | 4 |  |  |
| Cn1cc(CCN(CCc2ccc(-c3ccccc3)cc2)C(=O)C2CCCCC2)c2ccccc21 | > 4 | > 4 |  |  |  |  |  |  | 20 |  |  |
| CC(=O)N(CCc1ccc(-c2ccccc2)cc1)CCc1cn(C)c2ccccc12 | 2.5 to 3.6 | 1.7 to 3.1 | 31 to 39 |  | > 4 | > 100 | > 100 | > 100 | 20 to 35 | 2100 |  |
| Cn1cc(CCN(CCc2ccc(-c3ccccc3)cc2)C(=O)c2ccccc2)c2ccccc21 | 20 | 20 |  |  |  |  |  |  | > 100 |  |  |
| Cn1cc(CCN(CCc2ccc(-c3ccccc3)cc2)C(=O)CCN2CCOCC2)c2ccccc21 | > 4 | > 4 |  |  |  |  |  |  | 20 |  |  |
| CCCn1cc(C(=O)c2ccc(Cl)cc2)c2ccccc21 | > 100 | > 100 | > 100 |  | > 100 | > 100 | > 100 | > 100 | > 100 |  |  |
| CCCn1cc(CN2CCCCC2)c2cc(NC(=O)c3ccccc3)ccc21 | > 20 | > 20 | 31 |  | > 20 | > 100 | > 100 | > 100 | 100 |  |  |
| CCCn1cc(CN2CCCCC2)c2cc(CNc3ccc(Cl)cc3)ccc21 | > 4 | > 4 | 15 |  | > 4 | > 20 | > 20 | > 20 | 20 |  |  |
| c1ccc(-c2ccc(Cn3cc(CN4CCCCC4)c4ccccc43)cc2)cc1 | > 4 | > 4 | 6.9 |  | > 4 | > 20 | > 20 | > 20 | 20 |  |  |
| Cn1cc(CCN(CCc2ccc(-c3ccccc3)cc2)C(=O)OC(C)(C)C)c2ccccc21 | > 4 | > 4 |  |  |  |  |  |  | 20 |  |  |
| CC(=O)N(CCc1cn(C)c2ccccc12)Cc1ccc(Oc2ccccc2)cc1 | > 4 | > 4 |  |  |  |  |  |  | 20 |  |  |
| CCCn1cc(CN2CCCCC2)c2ccccc21 | > 100 | > 100 | > 100 | > 4 | > 4 | > 100 | > 100 | > 100 | > 100 |  |  |
| CCCn1cc(CNCCc2ccc(-c3ccccc3)cc2)c2cc(CNc3ccc(Cl)cc3)ccc21 | > 4 | > 4 | 9.7 |  | > 4 | > 4 | > 4 | > 4 | 20 |  |  |
| Nc1nc2c(ncn2COCCO)c(=O)[nH]1 [ACYCLOVIR] |  |  |  |  |  |  |  |  | 250 to 440 |  | 191 to 224 |
| O=c1[nH]c(=O)n([C@H]2C[C@H](O)[C@@H](CO)O2)cc1/C=C/Br [BRIVUDINE] | 0.019 to 0.035 | 33 to 143 |  |  |  |  |  | 96 | 250 to 300 |  | 160 to 300 |
| Nc1ccn(C[C@@H](CO)OCP(=O)(O)O)c(=O)n1 [CIDOFOVIR] |  |  |  |  |  | 0.4 |  | 0.7 | > 250 |  |  |
| Nc1nc(O)c2ncn(COC(CO)CO)c2n1 [GANCICLOVIR] |  |  |  |  |  |  |  |  | > 100 |  |  |
